Source: ChEMBL document CHEMBL3124859, “Novel Peptidomimetic Hepatitis C Virus NS3/4A Protease Inhibitors Spanning the P2-P1' Region” (ACS Med Chem Lett, 2014)
Values after ≈ are worked out from the molar mass of the structure shown. One block for each compound: values may come before it.

How the values were obtained:
[1] = Cytotoxicity against human HuH7 cells; format: cell-based, Huh-7
[2] = tested on: Hepatitis C virus; experiment: Antiviral activity against Hepatitis C virus genotype 1b infected in human HuH7 cells by subgenomic replicon-based luciferase assay; format: functional, organism-based, Hepacivirus hominis; conditions: Huh-7
In short: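 Huh-7 replicon cell line carrying a subgenomic HCV genotype 1b RNA replicon with a firefly luciferase reporter; replicon inhibition read by luciferase signal and reported as EC50.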

[3] = Inhibition of Hepatitis C virus genotype 1a full length NS3/2K-NS4A protease using Ac-DED(Edans)EEAbupsi[COO]ASK(Dabcyl)-NH2 as substrate incubated for 10 mins prior to substrate addition by FRET analysis; design: species or system Hepatitis C virus subtype 1a
[4] = target: NS3 protease (Hepacivirus C, UniProt C1KIQ2, A156T); experiment: Inhibition of Hepatitis C virus genotype 1a full length NS3/2K-NS4A protease A156T mutant using Ac-DED(Edans)EEAbupsi[COO]ASK(Dabcyl)-NH2 as substrate incubated for 10 mins prior to substrate addition by FRET analysis; design: species or system Hepatitis C virus subtype 1a
In short: (§1)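 Ki (nM ± SD) determined against each resistant NS3/4A protease variant. A vitality value was calculated for each variant as V = [Ki × (kcat/Km)]variant / [Ki × (kcat/Km)]wild-type, normalising for the effect of the substitution on catalytic efficiency.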

[5] = Half life in human liver microsomes at 1 uM after 5 mins by LC/MS/MS analysis
[6] = target: NS3 protease (Hepacivirus C, UniProt C1KIQ2, R155K); experiment: Inhibition of Hepatitis C virus genotype 1a full length NS3/2K-NS4A protease R155K mutant using Ac-DED(Edans)EEAbupsi[COO]ASK(Dabcyl)-NH2 as substrate incubated for 10 mins prior to substrate addition by FRET analysis; design: species or system Hepatitis C virus subtype 1a; in short: as §1
[7] = target: NS3 protease (Hepacivirus C, UniProt C1KIQ2, D168V); experiment: Inhibition of Hepatitis C virus genotype 1a full length NS3/2K-NS4A protease D168V mutant using Ac-DED(Edans)EEAbupsi[COO]ASK(Dabcyl)-NH2 as substrate incubated for 10 mins prior to substrate addition by FRET analysis; design: species or system Hepatitis C virus subtype 1a; in short: as §1
[8] = in vitro; conditions: human
[9] = Apparent permeability from apical to basolateral side of human Caco2 cells at 10 uM; conditions: Caco-2
[10] = Solubility of the compound in phosphate buffered saline at pH 7.4 after 1 hr by LC-MS/MS analysis

NS3 protease (Hepacivirus C, UniProt C1KIQ2, D168V), sequence (C1KIQ2 entry or part of it D168V): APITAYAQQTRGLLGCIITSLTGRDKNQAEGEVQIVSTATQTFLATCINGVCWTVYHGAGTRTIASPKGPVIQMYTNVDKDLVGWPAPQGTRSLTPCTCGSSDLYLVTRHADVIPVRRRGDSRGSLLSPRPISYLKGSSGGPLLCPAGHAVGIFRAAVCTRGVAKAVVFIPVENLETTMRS
NS3 protease (Hepacivirus C, UniProt C1KIQ2, A156T), sequence (C1KIQ2 entry or part of it A156T): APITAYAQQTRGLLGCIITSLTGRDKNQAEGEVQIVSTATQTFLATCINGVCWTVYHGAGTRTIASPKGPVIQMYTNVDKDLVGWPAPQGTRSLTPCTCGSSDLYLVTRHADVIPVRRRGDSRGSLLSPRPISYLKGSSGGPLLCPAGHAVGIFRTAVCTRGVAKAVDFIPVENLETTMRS
NS3 protease (Hepacivirus C, UniProt C1KIQ2, R155K), sequence (C1KIQ2 entry or part of it R155K): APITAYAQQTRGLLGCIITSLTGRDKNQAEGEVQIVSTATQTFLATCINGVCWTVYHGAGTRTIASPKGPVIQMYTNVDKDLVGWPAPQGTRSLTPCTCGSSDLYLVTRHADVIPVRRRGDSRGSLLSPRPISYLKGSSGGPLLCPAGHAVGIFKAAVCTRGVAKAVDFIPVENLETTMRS

EC50 [2]: 12500 nM
SMILES: C=CCCCS(=O)(=O)NC(=O)c1ccccc1NC(=O)C(NC(=O)[C@@H](NC(=O)OC(C)(C)C)C(C)(C)C)c1ccc(Oc2cc(OC)nc(-c3ccccc3)n2)c(C=C)c1 (mixture of isomers)
CC50 [1]: ≥ 50000 nM

SMILES: COc1ccc2c(O[C@@H]3C[C@H]4C(=O)N[C@]5(C(=O)O)C[C@H]5/C=C\CCCCC[C@H](NC(=O)OC5CCCC5)C(=O)N4C3)cc(-c3csc(NC(C)C)n3)nc2c1
Ki [3]: 300 nM

SMILES: C=Cc1cc([C@H](NC(=O)[C@@H](NC(=O)OC(C)(C)C)C(C)(C)C)C(=O)Nc2ccc(C(=O)NS(=O)(=O)c3ccc(C(F)(F)F)cc3)cc2)ccc1Oc1cc(OC)nc(-c2ccccc2)n1
Ki [3]: 30 nM

SMILES: C=CCCCS(=O)(=O)NC(=O)c1ccc(NC(=O)C(NC(=O)OC(C)(C)C)c2ccc(Oc3cc(OC)nc(-c4ccccc4)n3)c(C=C)c2)cc1 (configuration not stated)
Ki [3]: 220 nM

SMILES: C=Cc1cc([C@H](NC(=O)[C@@H](NC(=O)OC(C)(C)C)C(C)(C)C)C(=O)Nc2ccccc2C(=O)NS(=O)(=O)c2ccc(C(F)(F)F)cc2)ccc1Oc1cc(OC)nc(-c2ccccc2)n1
Ki [3]: 45 nM

SMILES: C=CCCCS(=O)(=O)NC(=O)c1ccc(NC(=O)[C@@H](NC(=O)[C@@H](NC(=O)OC(C)(C)C)C(C)(C)C)c2ccc(Oc3cc(OC)nc(-c4ccccc4)n3)c(C=C)c2)cc1
Ki [3]: 96 nM

SMILES: C=CCCCS(=O)(=O)NC(=O)c1ccccc1NC(=O)[C@@H](NC(=O)[C@@H](NC(=O)OC(C)(C)C)C(C)(C)C)c1ccc(Oc2cc(OC)nc(-c3ccccc3)n2)c(C=C)c1
Ki [3]: 26 nM

SMILES: C=Cc1cc(C(NC(=O)OC(C)(C)C)C(=O)Nc2cccc(C(=O)NS(=O)(=O)c3ccc(C(F)(F)F)cc3)c2)ccc1Oc1cc(OC)nc(-c2ccccc2)n1 (configuration not stated)
Ki [4]: 110 nM
CC50 [1]: ≥ 50000 nM
half-life at 5 min, 1 µM ([5]; liver microsomes): 1.95 h
Ki [3]: 58 nM
Ki [6]: 580 nM
EC50 [2]: 27500 nM
Ki [7]: 180 nM
microsomal CLint at 5 min, 1 µM ([8]; liver microsomes): 12 µL/min/mg
Papp A→B at 10 µM [9]: 1 ×10⁻⁶ cm/s

SMILES: C=CCCCS(=O)(=O)NC(=O)c1cccc(NC(=O)[C@H](NC(=O)[C@@H](NC(=O)OC(C)(C)C)C(C)(C)C)c2ccc(Oc3cc(OC)nc(-c4ccccc4)n3)c(C=C)c2)c1
Ki [3]: 100 nM

SMILES: C=Cc1cc(C(NC(=O)N2CCOCC2)C(=O)Nc2cccc(C(=O)NS(=O)(=O)c3ccc(C(F)(F)F)cc3)c2)ccc1Oc1cc(OC)nc(-c2ccccc2)n1 (configuration not stated)
Ki [3]: 590 nM

SMILES: C=Cc1cc(C(NC(=O)c2cccnc2)C(=O)Nc2cccc(C(=O)NS(=O)(=O)c3ccc(C(F)(F)F)cc3)c2)ccc1Oc1cc(OC)nc(-c2ccccc2)n1 (configuration not stated)
Ki [3]: 240 nM

SMILES: C=CCCCS(=O)(=O)NC(=O)c1cccc(NC(=O)C(NC(=O)OC(C)(C)C)c2ccc(Oc3cc(OC)nc(-c4ccccc4)n3)c(C=C)c2)c1 (configuration not stated)
Ki [3]: 210 nM

half-life at 5 min, 1 µM ([5]; microsomes): 1.47 h
solubility at 1 h [10]: 5 µM (≈ 4.02 µg/mL)
microsomal CLint at 5 min, 1 µM ([8]; microsomes): 16 µL/min/mg
Papp A→B at 10 µM [9]: 4 ×10⁻⁶ cm/s
SMILES: C=Cc1cc(C(NC(=O)OC(C)(C)C)C(=O)Nc2ccccc2C(=O)NS(=O)(=O)c2ccc(C(F)(F)F)cc2)ccc1Oc1cc(OC)nc(-c2ccccc2)n1 (configuration not stated)
Ki [3]: 240 nM

half-life at 5 min, 1 µM ([5]; liver microsomes): 0.917 h
microsomal CLint at 5 min, 1 µM ([8]; liver microsomes): 25 µL/min/mg
SMILES: C=Cc1cc(C(NC(=O)OC(C)(C)C)C(=O)Nc2ccc(C(=O)NS(=O)(=O)c3ccc(C(F)(F)F)cc3)cc2)ccc1Oc1cc(OC)nc(-c2ccccc2)n1 (configuration not stated)
Ki [3]: 46 nM

SMILES: C=CCCCS(=O)(=O)NC(=O)c1ccccc1NC(=O)[C@H](NC(=O)[C@@H](NC(=O)OC(C)(C)C)C(C)(C)C)c1ccc(Oc2cc(OC)nc(-c3ccccc3)n2)c(C=C)c1
Ki [3]: 33 nM

SMILES: C=CCCCS(=O)(=O)NC(=O)c1cccc(NC(=O)C(NC(=O)OC2CCCC2)c2ccc(Oc3cc(OC)nc(-c4ccccc4)n3)c(C=C)c2)c1 (configuration not stated)
Ki [3]: 130 nM

SMILES: C=Cc1cc([C@@H](NC(=O)[C@@H](NC(=O)OC(C)(C)C)C(C)(C)C)C(=O)Nc2ccc(C(=O)NS(=O)(=O)c3ccc(C(F)(F)F)cc3)cc2)ccc1Oc1cc(OC)nc(-c2ccccc2)n1
Ki [3]: 30 nM

SMILES: C=CCCCS(=O)(=O)NC(=O)c1ccc(NC(=O)[C@H](NC(=O)[C@@H](NC(=O)OC(C)(C)C)C(C)(C)C)c2ccc(Oc3cc(OC)nc(-c4ccccc4)n3)c(C=C)c2)cc1
Ki [3]: 110 nM

SMILES: C=Cc1cc(C(NC(=O)OC2CCCC2)C(=O)Nc2cccc(C(=O)NS(=O)(=O)c3ccc(C(F)(F)F)cc3)c2)ccc1Oc1cc(OC)nc(-c2ccccc2)n1 (configuration not stated)
Ki [3]: 72 nM

SMILES: C=Cc1cc(C(N)C(=O)Nc2cccc(C(=O)NS(=O)(=O)c3ccc(C(F)(F)F)cc3)c2)ccc1Oc1cc(OC)nc(-c2ccccc2)n1 (configuration not stated)
Ki [3]: 1200 nM

SMILES: C=Cc1cc(C(NC(=O)OC2CCCC2)C(=O)Nc2ccc(C(=O)NS(=O)(=O)c3ccc(C(F)(F)F)cc3)cc2)ccc1Oc1cc(OC)nc(-c2ccccc2)n1 (configuration not stated)
Ki [3]: 55 nM

SMILES: C=Cc1cc([C@H](NC(=O)[C@@H](NC(=O)OC(C)(C)C)C(C)(C)C)C(=O)Nc2cccc(C(=O)NS(=O)(=O)c3ccc(C(F)(F)F)cc3)c2)ccc1Oc1cc(OC)nc(-c2ccccc2)n1
Ki [4]: 53 nM
CC50 [1]: ≥ 50000 nM
half-life at 5 min, 1 µM ([5]; liver microsomes): 0.283 h
Ki [3]: 24 nM
solubility at 1 h [10]: 43 µM (≈ 39.4 µg/mL)
Ki [6]: 210 nM
EC50 [2]: > 50000 nM
Ki [7]: 110 nM
microsomal CLint at 5 min, 1 µM ([8]; liver microsomes): 80 µL/min/mg
Papp A→B at 10 µM [9]: 9.7 ×10⁻⁶ cm/s

SMILES: C=Cc1cc(C(NC(C)=O)C(=O)Nc2cccc(C(=O)NS(=O)(=O)c3ccc(C(F)(F)F)cc3)c2)ccc1Oc1cc(OC)nc(-c2ccccc2)n1 (configuration not stated)
Ki [3]: 700 nM

half-life at 5 min, 1 µM ([5]; microsomes): 0.35 h
solubility at 1 h [10]: 101 µM (≈ 73.5 µg/mL)
microsomal CLint at 5 min, 1 µM ([8]; microsomes): 66 µL/min/mg
Papp A→B at 10 µM [9]: 1 ×10⁻⁶ cm/s
SMILES: C=CCCCS(=O)(=O)NC(=O)c1ccccc1NC(=O)[C@@H](NC(=O)OC(C)(C)C)c1ccc(Oc2cc(OC)nc(-c3ccccc3)n2)c(C=C)c1
Ki [3]: 190 nM

SMILES: C=CCCCS(=O)(=O)NC(=O)c1cccc(NC(=O)[C@@H](NC(=O)[C@@H](NC(=O)OC(C)(C)C)C(C)(C)C)c2ccc(Oc3cc(OC)nc(-c4ccccc4)n3)c(C=C)c2)c1
Ki [3]: 88 nM

half-life at 5 min, 1 µM ([5]; liver microsomes): 3.23 h
microsomal CLint at 5 min, 1 µM ([8]; liver microsomes): 7 µL/min/mg
SMILES: C=Cc1cc(C(NC(=O)NC(C)(C)C)C(=O)Nc2cccc(C(=O)NS(=O)(=O)c3ccc(C(F)(F)F)cc3)c2)ccc1Oc1cc(OC)nc(-c2ccccc2)n1 (configuration not stated)
Ki [3]: 140 nM

SMILES: CCC[C@H](NC(=O)[C@@H]1[C@H]2CCC[C@H]2CN1C(=O)[C@@H](NC(=O)[C@@H](NC(=O)c1cnccn1)C1CCCCC1)C(C)(C)C)C(=O)C(=O)NC1CC1
Ki [3]: 40 nM
